Here are results for 16 compounds from PubChem BioAssay.

A short description of experiment [1]: Her2 expression decrease, cell viability multiplex – SKBR3 breast tumor cells, AlphaScreen, ATP viability, primary screen (AID 461;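 active means Her2 level under about 52% in both replicate screens, with viability over 70% of control, limit read from the data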;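 on Her2 level: lower value means less Her2 protein in the cells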;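 on viability: percent of carrier control wells set as 100% viability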). The note with it: SKBR3 Her2 protein level, 18-24 h, measured here: SKBR3 viability, ATP luminescence, at 10 µM. On the technique in general: Bead proximity is the source of the signal in Alpha formats.
For experiment [2], the target named is Receptor tyrosine-protein kinase erbB-2 (Homo sapiens) (UniProt P04626). The description is as above. The note with it: 18-24 h, at 10 µM, stronger effect = lower value.
Experiment [3] can be described thus: reduced viability of SK-BR-3 breast cancer cells – cell-based, 24 h, human, pilot screen (AID 572;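 active means viability at or below 10% of carrier control in both of two separate runs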;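 further: compound exposure lasted between 18 and 24 h rather than exactly 24 h; 100% = carrier-treated control wells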). Conditions: SK-BR-3 viability, CellTiter-Glo luminescence, at 10 µM, stronger effect = lower value.
A short description of experiment [4]: HUVEC growth inhibition – cell-based, human, primary screen (AID 575;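 active means viability at or below 30% in both replicate assays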;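 further: 100% = median of untreated cell wells with 0.1% DMSO on each plate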). The note with it: HUVEC proliferation, CellTiter-Glo luminescence, 72 h; at 10 µM; stronger effect = lower value. The method, boiled down:
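System: primary human umbilical vein endothelial cells; Quantity: 1250 endothelial cells in each well; Buffer or medium: supplemented EBM, 2% fetal bovine serum; Doses: one dose, 10 µM final, 0.1% DMSO; Incubation: 72 h compound incubation; Technique: ATP-based CellTiter-Glo luminescent read; Evaluation: percent of median DMSO-control luminescence; Controls: vehicle and MePR control wells.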
(In ATP-based viability assays light output follows the ATP content of the culture.)

Experiment [5] can be described thus: H69AR cell proliferation blockers – human, duplicate replicates, primary screen (AID 580;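 active means viability at or under a set limit in both replicates, limit being median viability minus 3 SD, cut at about 48% in these data, passing the limit was not always enough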;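 further: 100% = mean luminescence of untreated wells and 0% = no signal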). Conditions: H69AR lung tumor cells viability, ATP luminescence, 72 h; at 10 µM; stronger effect = lower value.
Experiment [6] can be described thus: MRP1 drug-resistance reversers in H69AR cells – cell-based, doxorubicin co-treatment, pilot screen (AID 601;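 active means viability loss from added drug above about 55%, and viability with drug at most 40%, in both replicates, limit read from the data, passing the limit was not always enough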). The note with it: CellTiter-Glo, 72 h, at 10 µM; for differential viability (reversal): stronger effect = higher value.
Experiment [7] is described as follows: yeast transport mutant growth inhibition pilot in 384-well plates, post-Golgi transport modulator project (AID 636; in the data active means inhibition above about 31%). The note with it: absorbance 615 nm, about 18 h, stronger effect = higher value.
Experiment [8] is described as follows: growth suppression of yeast trafficking mutant, preliminary HTS, modulators of trafficking downstream of Golgi apparatus project, 1536-format plate, OD 615 nm (AID 637). Conditions: yeast transport mutant growth, absorbance 615 nm, 18 h; stronger effect = higher value.
Where [9] appears, read: H69AR cells + 2 uM doxorubicin, measured here: viability with 2 uM doxorubicin, stronger effect = lower value.
Where [10] appears, read: H69AR cells, compound alone cytotoxicity.

Calls of active or inactive are those of the source. Unless noted, no stated cut-off is given here; in the data, active means inhibition above about 30%; inactive means the rest.

Sequence of Receptor tyrosine-protein kinase erbB-2 (Homo sapiens) (P04626 whole entry, looked up): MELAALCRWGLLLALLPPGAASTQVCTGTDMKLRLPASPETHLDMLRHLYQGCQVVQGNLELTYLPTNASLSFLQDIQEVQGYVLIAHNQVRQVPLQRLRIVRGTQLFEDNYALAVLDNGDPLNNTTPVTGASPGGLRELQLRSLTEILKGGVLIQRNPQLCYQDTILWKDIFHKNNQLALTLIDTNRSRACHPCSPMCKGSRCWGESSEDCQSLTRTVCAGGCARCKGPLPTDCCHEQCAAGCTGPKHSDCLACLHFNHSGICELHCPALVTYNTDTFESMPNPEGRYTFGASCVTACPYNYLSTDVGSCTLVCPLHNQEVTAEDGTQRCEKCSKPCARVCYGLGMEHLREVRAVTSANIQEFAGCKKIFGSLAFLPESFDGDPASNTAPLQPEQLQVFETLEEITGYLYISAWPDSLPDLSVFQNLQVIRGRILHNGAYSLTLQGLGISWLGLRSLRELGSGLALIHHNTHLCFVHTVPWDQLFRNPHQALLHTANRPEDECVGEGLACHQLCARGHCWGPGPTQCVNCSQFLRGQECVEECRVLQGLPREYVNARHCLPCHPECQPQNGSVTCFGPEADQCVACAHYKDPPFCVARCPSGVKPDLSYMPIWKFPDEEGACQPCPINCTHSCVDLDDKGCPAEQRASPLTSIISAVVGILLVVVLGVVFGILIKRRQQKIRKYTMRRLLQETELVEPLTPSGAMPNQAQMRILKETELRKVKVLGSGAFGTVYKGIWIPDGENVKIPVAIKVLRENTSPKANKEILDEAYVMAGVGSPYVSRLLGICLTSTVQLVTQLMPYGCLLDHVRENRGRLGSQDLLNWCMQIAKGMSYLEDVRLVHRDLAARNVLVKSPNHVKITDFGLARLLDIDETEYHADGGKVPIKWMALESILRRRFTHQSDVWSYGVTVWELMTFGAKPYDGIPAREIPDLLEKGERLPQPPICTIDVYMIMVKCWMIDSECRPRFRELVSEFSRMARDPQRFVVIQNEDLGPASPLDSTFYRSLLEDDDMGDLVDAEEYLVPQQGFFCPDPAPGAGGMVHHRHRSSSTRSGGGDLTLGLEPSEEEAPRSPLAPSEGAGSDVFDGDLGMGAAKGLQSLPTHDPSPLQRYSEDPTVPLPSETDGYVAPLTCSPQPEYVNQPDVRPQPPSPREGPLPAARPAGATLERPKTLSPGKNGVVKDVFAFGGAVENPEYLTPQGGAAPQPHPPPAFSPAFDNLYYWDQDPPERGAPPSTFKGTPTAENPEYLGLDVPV

The viability is a read-out of living cells in per cent, often relative to untreated cells. Usually inhibition stands for the relative decrease from the control value, in per cent. As to `Cc1ccc(NS(=O)(=O)c2cn(C)cn2)cc1`, the viability was 95% in experiment [1]; 95% (inactive) in experiment [3]; 100% (inactive) in experiment [4]; 92.7% (inactive) in experiment [5]; 86.8% in experiment [6] (setting [9]); 92.7% in experiment [6] (setting [10]). Besides, the Her2 level in experiment [2] is 88% (inactive). In experiment [6] (H69AR cells + 2 uM doxorubicin), the differential viability (reversal) was 5.86% (inactive). Also, the values for the inhibition in experiment [7] and in experiment [8] were -2.63% (inactive) and 2.36% (inactive), respectively.

As for `CCc1nc2c(cnn2-c2ccc(Cl)cc2)c(=O)n1-c1ccc2c(c1)OCCO2`, the viability in experiment [1] was 90%; in experiment [3], 90% (inactive); in experiment [4], 83.3% (inactive); in experiment [5] it was 83.6% (inactive); in experiment [6] (setting [9]), 88%; in experiment [6] (setting [10]), 83.6%. In addition, the Her2 level in experiment [2] is 86.5% (inactive). For the same compound, in experiment [6] (H69AR cells + 2 uM doxorubicin), the differential viability (reversal) is -4.38% (inactive). For the same compound, the inhibition in experiment [7] was 0.79% (inactive); in experiment [8], -5.97% (inactive).

As to `COc1ccccc1NC(=O)NC1(C(=O)N2CCC(O)CC2)CCCCC1`, the viability is 103% in experiment [1]; 103% (inactive) in experiment [3]; 99.2% (inactive) in experiment [4]; 114% (inactive) in experiment [5]; 109% in experiment [6] (setting [9]); 114% in experiment [6] (setting [10]). For the same compound, in experiment [2], the Her2 level is 97% (inactive). The differential viability (reversal) in experiment [6] (H69AR cells + 2 uM doxorubicin) was 4.86% (inactive). The inhibition in experiment [7] is -3.9% (inactive); in experiment [8] it was -4.13% (inactive).

Turning to `O=C(Cn1cnc2c(cnn2-c2ccc(F)cc2)c1=O)N1CCCc2ccccc21`, the viability was 112% in experiment [1]; 112% (inactive) in experiment [3]; 85.6% (inactive) in experiment [4]; 94.4% (inactive) in experiment [5]; 102% in experiment [6] (setting [9]); 94.4% in experiment [6] (setting [10]). Further, the Her2 level in experiment [2] is 86.5% (inactive). In addition, the differential viability (reversal) in experiment [6] (H69AR cells + 2 uM doxorubicin) is -7.36% (inactive). For the same compound, the inhibition in experiment [7] is -4.67% (inactive); in experiment [8], -2.79% (inactive).

Consider `CCOC(=O)c1c(C)[nH]c(C)c1C(=O)COc1ccc(NC(=O)c2ccco2)cc1`, for which the viability is 88.5% in experiment [1]; 88.5% (inactive) in experiment [3]; 91.8% (inactive) in experiment [4]; 86.9% (inactive) in experiment [5]; 93.8% in experiment [6] (setting [9]); 86.9% in experiment [6] (setting [10]). Also, the Her2 level in experiment [2] is 102% (inactive). Besides, in experiment [6] (H69AR cells + 2 uM doxorubicin), the differential viability (reversal) is -6.89% (inactive). Besides, the inhibition was -1.43% (inactive) in experiment [7] and 3.65% (inactive) in experiment [8].

Turning to `O=S(=O)(NCC1CCCO1)c1cccc(C(F)(F)F)c1` (stereo not given), the viability in experiment [1] was 97%; in experiment [3] it was 97% (inactive); in experiment [4] it was 95.1% (inactive); in experiment [5], 95.1% (inactive); in experiment [6] (setting [9]), 88.4%; in experiment [6] (setting [10]) it was 95.1%. In addition, the Her2 level in experiment [2] is 93.5% (inactive). In addition, in experiment [6] (H69AR cells + 2 uM doxorubicin), the differential viability (reversal) was 6.7% (inactive). Also, the inhibition was -0.66% (inactive) in experiment [7] and -5.64% (inactive) in experiment [8].

Turning to `CC(=O)N1CCc2cc(Br)cc(S(=O)(=O)NCCCN3CCCC(C)C3)c21` (stereo not given), the viability in experiment [1] is 83%; in experiment [3], 83% (inactive); in experiment [4], 89.9% (inactive); in experiment [5] it was 91.8% (inactive); in experiment [6] (setting [9]), 91.7%; in experiment [6] (setting [10]) it was 91.8%. Further, in experiment [2], the Her2 level is 93% (inactive). The differential viability (reversal) in experiment [6] (H69AR cells + 2 uM doxorubicin) is 0.035% (inactive). Also, the inhibition in experiment [7] was -2.57% (inactive); in experiment [8], -3.93% (inactive).

On to `CCOc1ccccc1NC(=O)N1CCCC1C(=O)Nc1nnc(CC)s1` (stereo not given), for which the viability in experiment [1] is 94%; in experiment [3] it was 94% (inactive); in experiment [4] it was 89.7% (inactive); in experiment [5], 109% (inactive); in experiment [6] (setting [9]), 88.8%; in experiment [6] (setting [10]), 109%. Besides, the Her2 level in experiment [2] was 88% (inactive). Besides, in experiment [6] (H69AR cells + 2 uM doxorubicin), the differential viability (reversal) was 20% (inactive). Besides, the inhibition in experiment [7] was -5.95% (inactive); in experiment [8], -0.83% (inactive).

In the case of `CCNC(=O)c1ccc(NS(=O)(=O)c2ccccc2)cc1`, the viability is 124% in experiment [1]; 124% (inactive) in experiment [3]; 86.1% (inactive) in experiment [4]; 90.5% (inactive) in experiment [5]; 92.2% in experiment [6] (setting [9]); 90.5% in experiment [6] (setting [10]). Besides, the Her2 level in experiment [2] is 91% (inactive). Besides, the differential viability (reversal) in experiment [6] (H69AR cells + 2 uM doxorubicin) is -1.69% (inactive). Also, the inhibition is 0% (inactive) in experiment [7] and 4.1% (inactive) in experiment [8].

With `Cc1cccc(N2CCN(C(=O)CCn3c(=S)[nH]c4cc5c(cc4c3=O)OCO5)CC2C)c1` (stereo not given), the viability in experiment [1] is 86%; in experiment [3], 86% (inactive); in experiment [4], 38.2% (inactive); in experiment [5], 50.8% (inactive); in experiment [6] (setting [9]) it was 56.8%; in experiment [6] (setting [10]), 50.8%. Further, the Her2 level in experiment [2] is 85.5% (inactive). Besides, the differential viability (reversal) in experiment [6] (H69AR cells + 2 uM doxorubicin) was -5.97% (inactive). Moreover, the inhibition in experiment [7] was -1.3% (inactive); in experiment [8], 1.27% (inactive).

`Cn1c(C(=O)N2CCN(C(=O)c3ccco3)CC2)cc2c(=O)n3ccccc3nc21`: the viability is 100% in experiment [1]; 100% (inactive) in experiment [3]; 82.3% (inactive) in experiment [4]; 82.6% (inactive) in experiment [5]; 83.4% in experiment [6] (setting [9]); 82.6% in experiment [6] (setting [10]). The Her2 level in experiment [2] was 104% (inactive). Besides, in experiment [6] (H69AR cells + 2 uM doxorubicin), the differential viability (reversal) is -0.835% (inactive). The inhibition in experiment [7] was 0.26% (inactive); in experiment [8], -0.98% (inactive).

Regarding `CCNC(=O)CC1C(=O)N(c2ccccc2)C(=O)N1Cc1ccc(OC)cc1` (stereo not given), the viability is 94.5% in experiment [1]; 94.5% (inactive) in experiment [3]; 91.9% (inactive) in experiment [4]; 94.8% (inactive) in experiment [5]; 89.1% in experiment [6] (setting [9]); 94.8% in experiment [6] (setting [10]). The Her2 level in experiment [2] was 100% (inactive). For the same compound, the differential viability (reversal) in experiment [6] (H69AR cells + 2 uM doxorubicin) is 5.68% (inactive). The results for the inhibition in experiment [7] and in experiment [8] were -3.68% (inactive) and -2.91% (inactive), respectively.

Consider `CCCN1CCC(NC(=O)Nc2ccc(OC)c(OC)c2)CC1`, for which the viability in experiment [1] is 124%; in experiment [3] it was 124% (inactive); in experiment [4] it was 111% (inactive); in experiment [5] it was 90.7% (inactive); in experiment [6] (setting [9]) it was 86.1%; in experiment [6] (setting [10]) it was 90.7%. For the same compound, the Her2 level in experiment [2] was 96.5% (inactive). In addition, in experiment [6] (H69AR cells + 2 uM doxorubicin), the differential viability (reversal) was 4.61% (inactive). Further, the inhibition in experiment [7] is -1.69% (inactive); in experiment [8], -2.33% (inactive).

Turning to `CCCCC(O)(C(NC=O)C(=O)OC)C(F)(F)F` (stereo not given), the viability in experiment [1] is 95.5%; in experiment [3] it was 95.5% (inactive); in experiment [4], 108% (inactive); in experiment [5] it was 99.4% (inactive); in experiment [6] (setting [9]) it was 95.7%; in experiment [6] (setting [10]), 99.4%. Also, in experiment [2], the Her2 level is 85% (inactive). Further, the differential viability (reversal) in experiment [6] (H69AR cells + 2 uM doxorubicin) is 3.77% (inactive). In addition, the results for the inhibition in experiment [7] and in experiment [8] were -2.27% (inactive) and 7.58% (inactive), respectively.

For the compound `N#CC1=C(N)S[C@H](C(=O)C23CC4CC(CC(C4)C2)C3)[C@H]1c1ccncc1`, the viability in experiment [1] was 81%; in experiment [3], 81% (inactive); in experiment [4] it was 41% (inactive); in experiment [5], 93.7% (inactive); in experiment [6] (setting [9]), 46.1%; in experiment [6] (setting [10]), 93.7%. The Her2 level in experiment [2] is 79% (inactive). For the same compound, the differential viability (reversal) in experiment [6] (H69AR cells + 2 uM doxorubicin) was 47.6% (inactive). For the same compound, the inhibition in experiment [7] was -2.8% (inactive); in experiment [8] it was 4.84% (inactive).

Turning to `Cc1cc2c(cc1C)C(=O)NC(C)(C)C2`, the viability in experiment [1] was 104%; in experiment [3] it was 104% (inactive); in experiment [4], 79.4% (inactive); in experiment [5] it was 95.2% (inactive); in experiment [6] (setting [9]), 109%; in experiment [6] (setting [10]) it was 95.2%. Moreover, the Her2 level in experiment [2] was 98% (inactive). Moreover, in experiment [6] (H69AR cells + 2 uM doxorubicin), the differential viability (reversal) is -13.8% (inactive). Further, the inhibition in experiment [7] was -2.7% (inactive); in experiment [8], -1.15% (inactive).
